Our source for the IC50 values is PubChem BioAssay AID504677 (The Scripps Research Institute Molecular Screening Center, 2011).

pIC50: −log10 of the molar value. Active and inactive are the calls of the source.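 Rule for the calls: active = compounds with IC50 half-inhibiting concentration of 10 µM or lower; inactive = IC50 above 10 µM.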

This assay relates to E. coli V3065 expressing H. pylori AddAB, T4 phage, OD growth. Kind of assay: H. pylori AddAB complex inhibitors in E. coli, late-stage follow-up, absorbance, E. coli V3065, T4 phage, powder samples (AID 504677). The method in brief: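 System: addAB+ E. coli strain V3065; Dosing: threefold dilution series from nominal top dose 118.6 µM; Schedule: 60 min pre-incubation, 18 h at 37 °C; Measured by: OD600 absorbance; Evaluation: IC50 from fitted % inhibition curve; Controls: ciprofloxacin wells as high control, DMSO wells as low control; Replicates: triplicate.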
A word on the IC50: it is the concentration at which inhibition is half-maximal. Turning to `CCn1cc(C(=O)O)c(=O)c2cnc(N3CCN(C(=S)Nc4ccccc4C(F)(F)F)CC3)nc21`, the IC50 was 35.5 µM (inactive).

For orientation: pIC50 means the IC50 on a negative log10 scale, so that one unit is a factor of ten. As to `NC(=O)c1ccsc1NC(=O)COC(=O)c1ccc([N+](=O)[O-])o1`, the pIC50 is 5.23.

As to `Cc1ccc2nc(/C(C#N)=C\c3ccc([N+](=O)[O-])o3)[nH]c2c1`, the negative-log IC50 (pIC50) is 5.03.

In the case of `O=C(Nc1cccc(NC(=O)c2ccccc2Cl)c1)c1ccc([N+](=O)[O-])o1`, the IC50 was > 13.2 µM (inactive).

With `O=C(OCC(=O)c1cccs1)c1ccc([N+](=O)[O-])o1`, the IC50 is 53.3 µM (inactive).

Regarding `N#Cc1c(NC(=O)c2ccc([N+](=O)[O-])o2)sc2c1CCC2`, the IC50 is 17.8 µM (inactive).

For the molecule `O=C(Nc1ncccn1)c1ccc([N+](=O)[O-])o1`, the pIC50 is 5.12.

Turning to `CC(=O)Nc1ccc2nc(NC(=O)c3ccc([N+](=O)[O-])o3)sc2c1`, the IC50 is > 119 µM (inactive).

With `O=C(NCc1cccnc1)c1ccc([N+](=O)[O-])o1`, the IC50 was 18.9 µM (inactive).

As for `C=CCn1c(Sc2ncc([N+](=O)[O-])s2)n[nH]c1=O`, the IC50 is 14.8 µM (inactive).

As for `Cc1cccnc1NC(=O)c1ccc([N+](=O)[O-])o1`, the IC50 is 19.6 µM (inactive).

Consider `O=C(Nc1ccc(N2CCOCC2)cc1)c1ccc([N+](=O)[O-])o1`, for which the IC50 is 11.8 µM (inactive).
